Results reported in ChEMBL document CHEMBL5143598, “Cytotoxic Sesquiterpenoids from Ammoides atlantica Aerial Parts” (J Nat Prod, 2022).
The source made the active and inactive calls. The rule behind the calls is not given here.

Columns and labels:
Jurkat [1] = assay: Antiproliferative activity against human Jurkat cells assessed as reduction in cell viability measured after 48 hrs by colorimetric based MTT assay; type: functional
Method in brief: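 Jurkat leukemia cells kept in RPMI with 10% FBS, 2 mM L-glutamine and penicillin/streptomycin at 37 °C, 5% CO2. Plated at 3.5 × 10^3 cells/well and left 24 h, then given fresh medium alone or with serial dilutions (40, 20, 10, 5 μM) for 48 h. Staurosporine 0.2 μM served as positive control. MTT added for 3 h, formazan dissolved in DMF/SDS solution at pH 4.5, OD read at 620 nm. Viability calculated as % of DMSO control. IC50 taken as the concentration giving 50% growth inhibition versus control.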

[2] = Antiproliferative activity against human HaCaT cells assessed as reduction in cell viability measured after 48 hrs by colorimetric based MTT assay
A549 [3] = assay: Antiproliferative activity against human A549 cells assessed as reduction in cell viability measured after 48 hrs by colorimetric based MTT assay; type: functional; settings: A549, 48 h
MCF7 = assay: Antiproliferative activity against human MCF7 cells assessed as reduction in cell viability measured after 48 hrs by colorimetric based MTT assay; type: functional; settings: MCF7, 48 h
A-375 = assay: Antiproliferative activity against human A-375 cells assessed as reduction in cell viability measured after 48 hrs by colorimetric based MTT assay; type: functional; settings: A-375, 48 h
A549 [4] = assay: Induction of apoptosis in human A549 cells assessed as increase accumulation of hypodiploid nuclei cells at 5 to 40 uM measured after 24 hrs by PI staining based flow cytometry analysis; type: functional, cell-based; settings: dose 5-40 µM
Method in brief: (§1)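 A549, Jurkat or HaCaT cells plated at 3 × 10^4 cells/well, left 24 h, then exposed to 40, 20, 10 or 5 μM for 24 h. Staurosporine 0.2 μM served as positive control. Cells washed in PBS and stained 30 min at 4 °C in the dark with PI in 0.1% Triton X-100/0.1% sodium citrate. Analysed by flow cytometry with debris excluded by forward scatter and DNA on a log scale. Read-out is % hypodiploid nuclei. Three independent experiments in triplicate, mean ± SEM, Mann–Whitney U test.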

Jurkat [5] = assay: Induction of cell cycle arrest in human Jurkat cells assessed as accumulation at S phase measured after 24 hrs by PI staining based flow cytometry analysis; type: functional; settings: dose 5-40 µM, DDE = dose-dependent effect
Method in brief: (§2)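 HaCaT or Jurkat cells plated at 3 × 10^4 cells/well, left 24 h, then treated with 40, 20, 10 or 5 μM for 24 h. Staurosporine 0.2 μM served as positive control. DNA stained with PI and 10 000 events per sample acquired by flow cytometry. Percentages of cells in G0/G1, S and G2/M were derived from the DNA profiles. Three independent experiments in triplicate, mean ± SEM, Mann–Whitney U test.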

A549 [6] = assay: Induction of apoptosis in human A549 cells assessed as increase accumulation of hypodiploid nuclei cells measured after 24 hrs by PI staining based flow cytometry analysis; type: functional, cell-based; settings: dose 5-40 µM, DDE = dose-dependent effect; method in brief: as §1
Jurkat [7] = assay: Induction of apoptosis in human Jurkat cells assessed as increase accumulation of hypodiploid nuclei cells measured after 24 hrs by PI staining based flow cytometry analysis; type: functional, cell-based; settings: dose 5-40 µM, DDE = dose-dependent effect; method in brief: as §1
HaCaT [8] = assay: Induction of cell cycle arrest in human HaCaT cells assessed as accumulation at G2 phase at 40 uM measured after 24 hrs by PI staining based flow cytometry analysis; type: functional; method in brief: as §2
HaCaT [9] = assay: Induction of apoptosis in human HaCaT cells assessed as increase accumulation of hypodiploid nuclei cells at 5 to 40 uM measured after 24 hrs by PI staining based flow cytometry analysis; type: functional, cell-based; settings: dose 5-40 µM; method in brief: as §1
HaCaT [10] = assay: Induction of apoptosis in human HaCaT cells assessed as increase accumulation of hypodiploid nuclei cells measured after 24 hrs by PI staining based flow cytometry analysis; type: functional, cell-based; settings: dose 5-40 µM, DDE = dose-dependent effect; method in brief: as §1

Row | Compound | IC50 (Jurkat [1]) [µM] | IC50 (A549 [3]) [µM] | IC50 (MCF7) [µM] | IC50 (A-375) [µM] | IC50 at 48 h [2] [µM] | Activity (A549 [4]) | Activity (Jurkat [5]) | Activity (A549 [6]) | Activity (Jurkat [7]) | Activity (HaCaT [8]) | Activity (HaCaT [9]) | Activity (HaCaT [10])
1 | C[C@H]1CC[C@]23O[C@]12C[C@H](C(C)(C)O)CC[C@@]3(C)O (relative stereo) | > 10 | > 10 | > 10 | > 10 | > 10 |  |  |  |  |  |  | 
2 | CC(C)(O)/C=C/[C@H]1OC(=O)C[C@]1(C)O (relative stereo) | > 10 | > 10 | > 10 | > 10 | > 10 |  |  |  |  |  |  | 
3 | C=C1C(=O)O[C@@H]2[C@H]1C[C@@H](OC(C)=O)[C@@](C)(O)[C@]13O[C@H]1[C@@H](Cl)[C@](C)(O)[C@H]23 | > 10 | > 10 | > 10 | > 10 | 3.5 |  |  |  |  |  |  | 
4 | CN[C@@H]1C[C@H]2O[C@@](C)([C@@H]1OC)n1c3ccccc3c3c4c(c5c6ccccc6n2c5c31)C(=O)NC4 [STAUROSPORINE] | 3.2 |  |  |  |  |  |  |  |  |  |  | 
5 | C=C1C(=O)O[C@@H]2C1C[C@@H](OC(C)=O)[C@](C)(O)[C@@]13C=C[C@@](C)(OO1)C23 (stereo not given in full) | 4.7 | 4.1 | > 10 | > 10 | 1.7 |  |  |  |  |  |  | 
6 | CC(=O)O[C@@H]1CC(C)=C2C(=O)C=C(C)[C@@H]2[C@@H](O)[C@H]1C(C)C(=O)O (relative stereo) | > 10 | > 10 | > 10 | > 10 | > 10 |  |  |  |  |  |  | 

More lines, main results first:

Row | IC50 (Jurkat [1]) [µM] | IC50 (A549 [3]) [µM] | IC50 (MCF7) [µM] | IC50 (A-375) [µM] | Compound | IC50 at 48 h [2] [µM] | Activity (A549 [4]) | Activity (Jurkat [5]) | Activity (A549 [6]) | Activity (Jurkat [7]) | Activity (HaCaT [8]) | Activity (HaCaT [9]) | Activity (HaCaT [10])
7 | > 10 | > 10 | > 10 | > 10 | C=C1C(=O)O[C@H]2[C@H]1C[C@H](OC(C)=O)[C@](C)(O)[C@@]1(O)[C@@H](O)[C@H]3O[C@@]3(C)[C@H]21 (relative stereo) | > 10 |  |  |  |  |  |  | 
8 | > 10 | > 10 | > 10 | > 10 | C=C(C)[C@@H](O)CC[C@@H](C)C1C[C@H](O)C(C)=C[C@@H]1O (relative stereo) | > 10 |  |  |  |  |  |  | 
9 | > 10 | > 10 | > 10 | > 10 | C=C1[C@@H]2[C@H]3OC(=O)C(COC(C)=O)=C3CC[C@@]2(C)[C@H](O)C[C@@H]1O | > 10 |  |  |  |  |  |  | 
10 | 5 | > 10 | 9.6 | 3.7 | C=C1C(=O)O[C@@H]2C1C[C@@H](OC(C)=O)[C@@](C)(O)[C@@]13O[C@@H]1[C@@H]1O[C@]1(C)[C@H]23 (stereo not given in full) | 1.6 | Active | Dde | Dde | Dde | Active | Active | Dde
11 | > 10 | > 10 | > 10 | > 10 | C=C1[C@@H]2[C@@H](OC(C)=O)/C(=C(\CO)C(=O)O)CC[C@@]2(C)[C@H](O)C[C@@H]1O | > 10 |  |  |  |  |  |  | 
12 | 7.7 | 8.9 | > 10 | > 10 | C=C1C(=O)O[C@H](C2=C(C)[C@@H](O)CC2=O)[C@@H]1CCC(C)=O | 2.9 | Active | Dde | Dde | Dde | Active | Active | Dde
13 | > 10 | > 10 | > 10 | > 10 | C=C1C(=O)O[C@H]([C@H]2C(=O)C=C[C@]2(C)O)[C@@H]1CCC(C)=O | > 10 |  |  |  |  |  |  | 
